Data: ChEMBL document CHEMBL4765231 (J Med Chem, 2016)
Values after ≈ are worked out from the molar mass of the structure shown. Active and inactive are the calls of the source. The calls are words filed in the database; no cut-off is given here.

Experiments:
[1] = species on record: Oryctolagus cuniculus; assay: Cardioprotective activity in rabbit assessed as decrease in chemically-induced Torsades des Pointes at 2.5 uM by electrocardiographic analysis; assay type: functional; design: scale not given: the % may be the effect or the level left
[2] = Oral bioavailability in Beagle dog; assay type: ADME, organism-based, Canis lupus familiaris; conditions: in vivo
[3] = species on record: Oryctolagus cuniculus; assay: Cardioprotective activity in rabbit model of left circumflex artery ligation-induced ischemia assessed as inhibition of VT-VF by electrocardiographic analysis; assay type: functional, organism-based
[4] = Oral bioavailability in cynomolgus monkey; assay type: ADME, organism-based, Macaca fascicularis; conditions: in vivo
[5] = Intrinsic clearance in Beagle dog hepatocytes; assay type: ADME, cell-based, Canis lupus familiaris, Hepatocyte; conditions: read-out: CLH (converted)
[6] = species on record: Oryctolagus cuniculus; assay: (§1) Cardioprotective activity in New Zealand rabbit model of LAD coronary artery occlusion-induced ischemia-reperfusion injury assessed as inhibition of ST segment elevation at 0.5 uM for 30 mins followed by induction of ischemia for 15 mins and subsequent reperfusion for 15 mins by electrocardiographic analysis; assay type: functional; design: scale not given: the % may be the effect or the level left; conditions: time 60 min, 1 h
[7] = Intrinsic clearance in cynomolgus monkey hepatocytes; assay type: ADME, cell-based, Macaca fascicularis, Hepatocyte; conditions: read-out: CLH (converted)
[8] = species on record: Oryctolagus cuniculus; assay: Cardioprotective activity in New Zealand rabbit heart assessed as reversal of ATX-II induced late sodium current increase in QT interval by electrocardiographic analysis; assay type: functional
[9] = species on record: Oryctolagus cuniculus; assay: as §1, with “in” for “in New Zealand”, “by measuring maximum efficacy incubated with compound” for “at 0.5 uM”, “analysis relative to ranolazine” for “analysis”; assay type: functional; conditions: 0.5 h
[10] = Half-life in iv dosed cynomolgus monkey; assay type: ADME, organism-based, Macaca fascicularis; conditions: in vivo
[11] = Half-life in iv dosed Sprague-Dawley rat; assay type: ADME, organism-based; conditions: in vivo
[12] = biological target: T1, Sodium channel protein type 1 subunit alpha (Homo sapiens, UniProt P35498); assay: Inhibition of NaV1.1 (unknown origin) at 10 Hz frequency by whole cell manual patch clamp technique
Outline: (§2)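 Whole-cell manual patch clamp on non-cardiac NaV1.x channels, run at room temperature. Series resistance was compensated 90% so the command potential was reached within microseconds.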

[13] = Clearance in iv dosed Beagle dog; assay type: ADME, organism-based, Canis lupus familiaris; conditions: in vivo
[14] = Oral bioavailability in Sprague-Dawley rat; assay type: ADME, organism-based; conditions: in vivo
[15] = species on record: Homo sapiens; assay: Inhibition of L-type calcium channel (unknown origin)
[16] = Volume of distribution at steady state in iv dosed Sprague-Dawley rat; assay type: ADME, organism-based; conditions: in vivo, read-out: Vdss
[17] = Inhibition of late sodium current channel (unknown origin) at 25 Hz frequency by whole cell patch clamp technique; conditions: Homo sapiens
[18] = Inhibition of ATX-II induced late sodium current (unknown origin) by manual patch clamp method; design: species or system Homo sapiens
[19] = Clearance in iv dosed Sprague-Dawley rat; assay type: ADME, organism-based; conditions: in vivo
[20] = tested on: Oryctolagus cuniculus; assay: as §1, with “intravenously administered with compound” for “at 0.5 uM”; assay type: functional
[21] = Half-life in iv dosed Beagle dog; assay type: ADME, organism-based, Canis lupus familiaris; conditions: in vivo
[22] = Volume of distribution at steady state in iv dosed cynomolgus monkey; assay type: ADME, organism-based, Macaca fascicularis; conditions: in vivo, read-out: Vdss
[23] = species on record: Oryctolagus cuniculus; assay: as §1, with “0.25” for “0.5”; assay type: functional; design: scale not given: the % may be the effect or the level left; conditions: time 60 min, 1 h
[24] = biological target: NaV1.5 (Homo sapiens, UniProt Q14524); assay: Inhibition of human NaV1.5 expressed in HEK293 cells assessed as inhibition of peak sodium current measured at frequency 3 Hz at -20 mV resting membrane potential at 3 uM by electrophysiology assay relative to control; assay type: cell-based; conditions: HEK293 cells expressing human NaV1.5
[25] = Intrinsic clearance in human hepatocytes; assay type: ADME, cell-based, Hepatocyte; conditions: read-out: CLH
Outline: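 Clearance measured in pooled human hepatocytes with tritium-labelled compound.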

[26] = Inhibition of peak sodium current (unknown origin) by manual patch clamp method; design: species or system Homo sapiens
[27] = biological target: Sodium channel protein type 10 subunit alpha (Homo sapiens, UniProt Q9Y5Y9); assay: Inhibition of NaV1.8 (unknown origin) at 10 Hz frequency by whole cell manual patch clamp technique; outline: as §2
[28] = biological target: T2, Sodium channel protein type 8 subunit alpha (Homo sapiens, UniProt Q9UQD0); assay: Inhibition of NaV1.6 (unknown origin) at 25 Hz frequency by whole cell manual patch clamp technique; outline: as §2
[29] = Metabolic stability in dog microsomes assessed as half life; assay type: ADME, Canis lupus familiaris, Microsome
[30] = species on record: Oryctolagus cuniculus; assay: as §1, with “500 nM” for “0.5 uM”; assay type: functional; conditions: 1 h, time 60 min
[31] = biological target: T3, Sodium channel protein type 3 subunit alpha (Homo sapiens, UniProt Q9NY46); assay: Inhibition of NaV1.3 (unknown origin) at 10 Hz frequency by whole cell manual patch clamp technique; outline: as §2
T3 sequence (Q9NY46 whole entry): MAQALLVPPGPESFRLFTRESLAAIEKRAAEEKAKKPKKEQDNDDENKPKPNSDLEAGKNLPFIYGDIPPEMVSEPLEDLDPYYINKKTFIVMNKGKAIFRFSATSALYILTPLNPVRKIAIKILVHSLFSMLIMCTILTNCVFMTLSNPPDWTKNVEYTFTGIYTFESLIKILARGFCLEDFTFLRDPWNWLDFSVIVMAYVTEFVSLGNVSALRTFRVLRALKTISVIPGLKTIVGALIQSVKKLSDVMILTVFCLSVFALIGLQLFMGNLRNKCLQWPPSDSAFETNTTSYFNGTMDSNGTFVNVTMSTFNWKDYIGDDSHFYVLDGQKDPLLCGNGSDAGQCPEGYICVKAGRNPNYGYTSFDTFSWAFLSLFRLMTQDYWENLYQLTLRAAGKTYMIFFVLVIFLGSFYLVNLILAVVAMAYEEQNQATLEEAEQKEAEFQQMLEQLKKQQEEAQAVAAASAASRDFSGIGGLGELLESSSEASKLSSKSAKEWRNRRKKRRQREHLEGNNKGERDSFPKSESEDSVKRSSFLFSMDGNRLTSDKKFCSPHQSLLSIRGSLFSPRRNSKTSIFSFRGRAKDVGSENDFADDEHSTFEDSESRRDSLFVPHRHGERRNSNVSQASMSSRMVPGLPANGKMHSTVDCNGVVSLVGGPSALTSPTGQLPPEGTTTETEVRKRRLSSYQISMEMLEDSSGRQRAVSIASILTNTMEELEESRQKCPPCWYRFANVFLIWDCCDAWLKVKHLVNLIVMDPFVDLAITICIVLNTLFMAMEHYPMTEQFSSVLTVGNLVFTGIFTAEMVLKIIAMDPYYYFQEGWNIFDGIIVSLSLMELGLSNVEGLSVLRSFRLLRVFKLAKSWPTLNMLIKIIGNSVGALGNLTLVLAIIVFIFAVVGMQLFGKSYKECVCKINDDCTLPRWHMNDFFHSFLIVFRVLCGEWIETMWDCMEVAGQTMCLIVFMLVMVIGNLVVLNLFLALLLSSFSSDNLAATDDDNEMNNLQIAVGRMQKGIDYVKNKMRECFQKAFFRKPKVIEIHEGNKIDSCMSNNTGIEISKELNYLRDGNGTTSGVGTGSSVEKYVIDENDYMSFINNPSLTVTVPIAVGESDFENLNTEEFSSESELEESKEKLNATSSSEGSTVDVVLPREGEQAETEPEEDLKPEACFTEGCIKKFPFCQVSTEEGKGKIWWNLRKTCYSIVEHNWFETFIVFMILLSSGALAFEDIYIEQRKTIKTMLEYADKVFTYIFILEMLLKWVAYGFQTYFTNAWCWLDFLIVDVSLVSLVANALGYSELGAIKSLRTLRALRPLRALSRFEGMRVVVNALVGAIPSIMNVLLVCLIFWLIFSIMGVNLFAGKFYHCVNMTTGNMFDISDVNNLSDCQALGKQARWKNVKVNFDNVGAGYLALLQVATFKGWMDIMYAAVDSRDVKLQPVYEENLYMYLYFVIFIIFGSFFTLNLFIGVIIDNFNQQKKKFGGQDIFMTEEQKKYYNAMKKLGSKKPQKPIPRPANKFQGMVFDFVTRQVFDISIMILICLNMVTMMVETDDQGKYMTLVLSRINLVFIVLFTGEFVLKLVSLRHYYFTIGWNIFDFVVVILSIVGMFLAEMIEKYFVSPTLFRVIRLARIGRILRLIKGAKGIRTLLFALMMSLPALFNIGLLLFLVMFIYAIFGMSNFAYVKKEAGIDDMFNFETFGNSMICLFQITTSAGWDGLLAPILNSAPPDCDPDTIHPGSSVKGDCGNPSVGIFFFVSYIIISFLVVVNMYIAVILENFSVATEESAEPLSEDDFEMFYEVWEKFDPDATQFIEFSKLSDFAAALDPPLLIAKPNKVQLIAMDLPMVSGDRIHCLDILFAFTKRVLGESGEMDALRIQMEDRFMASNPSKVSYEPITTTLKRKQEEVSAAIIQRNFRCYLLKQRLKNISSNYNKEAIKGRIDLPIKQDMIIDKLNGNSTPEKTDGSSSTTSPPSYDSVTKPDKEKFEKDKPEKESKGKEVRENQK

[32] = Metabolic stability in rat microsomes assessed as half life; assay type: ADME, Microsome
[33] = Permeability of compound across basolateral to apical side in human Caco-2 cells; assay type: ADME, cell-based; conditions: read-out: permeability
[34] = Volume of distribution at steady state in iv dosed Beagle dog; assay type: ADME, organism-based, Canis lupus familiaris; conditions: in vivo, read-out: Vdss
[35] = Intrinsic clearance in Sprague-dawley rat hepatocytes; assay type: ADME, cell-based, Hepatocyte; conditions: read-out: CLH (converted)
[36] = Solubility of compound in water; assay type: physicochemical
[37] = species on record: Oryctolagus cuniculus; assay: Cardioprotective activity in New Zealand White rabbit heart assessed as reversal of ATX-II induced late sodium current prolongation in change in duration of monophasic action potential at 90 percent repolarization at 1 uM by electrocardiographic analysis relative to control; assay type: functional
[38] = Clearance in iv dosed cynomolgus monkey; assay type: ADME, organism-based, Macaca fascicularis; conditions: in vivo
[39] = biological target: NaV1.1 (Homo sapiens, UniProt P35498); assay: Inhibition of NaV1.1 (unknown origin) expressed in cells assessed as inhibition of peak INa current at 10 uM at 25 Hz frequency by whole-cell patch clamp method relative to control; assay type: cell-based; conditions: cells expressing NaV1.1; outline: as §2
[40] = tested on: Oryctolagus cuniculus; assay: Cardioprotective activity in rabbit model of left circumflex artery ligation-induced ischemia assessed as inhibition of VT-VF at 0.125 to 1.5 mg/kg by electrocardiographic analysis; assay type: functional, organism-based; conditions: dose 0.125-1.5 mg/kg
[41] = Toxicity in New Zealand rabbit model of LAD coronary artery occlusion-induced ischemia-reperfusion injury assessed as effect on ECG interval at 0.25 to 0.5 uM; design: species or system Oryctolagus cuniculus; conditions: in vivo, dose 0.25-0.5 µM
[42] = Toxicity in dog assessed as adverse event at > 10 uM; design: species or system Canis lupus familiaris; conditions: in vivo
Outline: (§3)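 Single ascending dose studies, with CNS-related adverse events monitored.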

[43] = biological target: T4, Sodium channel protein type 4 subunit alpha (Homo sapiens, UniProt P35499); assay: Inhibition of NaV1.4 (unknown origin) at 25 Hz frequency by whole cell manual patch clamp technique; outline: as §2
T4 sequence (P35499 whole entry): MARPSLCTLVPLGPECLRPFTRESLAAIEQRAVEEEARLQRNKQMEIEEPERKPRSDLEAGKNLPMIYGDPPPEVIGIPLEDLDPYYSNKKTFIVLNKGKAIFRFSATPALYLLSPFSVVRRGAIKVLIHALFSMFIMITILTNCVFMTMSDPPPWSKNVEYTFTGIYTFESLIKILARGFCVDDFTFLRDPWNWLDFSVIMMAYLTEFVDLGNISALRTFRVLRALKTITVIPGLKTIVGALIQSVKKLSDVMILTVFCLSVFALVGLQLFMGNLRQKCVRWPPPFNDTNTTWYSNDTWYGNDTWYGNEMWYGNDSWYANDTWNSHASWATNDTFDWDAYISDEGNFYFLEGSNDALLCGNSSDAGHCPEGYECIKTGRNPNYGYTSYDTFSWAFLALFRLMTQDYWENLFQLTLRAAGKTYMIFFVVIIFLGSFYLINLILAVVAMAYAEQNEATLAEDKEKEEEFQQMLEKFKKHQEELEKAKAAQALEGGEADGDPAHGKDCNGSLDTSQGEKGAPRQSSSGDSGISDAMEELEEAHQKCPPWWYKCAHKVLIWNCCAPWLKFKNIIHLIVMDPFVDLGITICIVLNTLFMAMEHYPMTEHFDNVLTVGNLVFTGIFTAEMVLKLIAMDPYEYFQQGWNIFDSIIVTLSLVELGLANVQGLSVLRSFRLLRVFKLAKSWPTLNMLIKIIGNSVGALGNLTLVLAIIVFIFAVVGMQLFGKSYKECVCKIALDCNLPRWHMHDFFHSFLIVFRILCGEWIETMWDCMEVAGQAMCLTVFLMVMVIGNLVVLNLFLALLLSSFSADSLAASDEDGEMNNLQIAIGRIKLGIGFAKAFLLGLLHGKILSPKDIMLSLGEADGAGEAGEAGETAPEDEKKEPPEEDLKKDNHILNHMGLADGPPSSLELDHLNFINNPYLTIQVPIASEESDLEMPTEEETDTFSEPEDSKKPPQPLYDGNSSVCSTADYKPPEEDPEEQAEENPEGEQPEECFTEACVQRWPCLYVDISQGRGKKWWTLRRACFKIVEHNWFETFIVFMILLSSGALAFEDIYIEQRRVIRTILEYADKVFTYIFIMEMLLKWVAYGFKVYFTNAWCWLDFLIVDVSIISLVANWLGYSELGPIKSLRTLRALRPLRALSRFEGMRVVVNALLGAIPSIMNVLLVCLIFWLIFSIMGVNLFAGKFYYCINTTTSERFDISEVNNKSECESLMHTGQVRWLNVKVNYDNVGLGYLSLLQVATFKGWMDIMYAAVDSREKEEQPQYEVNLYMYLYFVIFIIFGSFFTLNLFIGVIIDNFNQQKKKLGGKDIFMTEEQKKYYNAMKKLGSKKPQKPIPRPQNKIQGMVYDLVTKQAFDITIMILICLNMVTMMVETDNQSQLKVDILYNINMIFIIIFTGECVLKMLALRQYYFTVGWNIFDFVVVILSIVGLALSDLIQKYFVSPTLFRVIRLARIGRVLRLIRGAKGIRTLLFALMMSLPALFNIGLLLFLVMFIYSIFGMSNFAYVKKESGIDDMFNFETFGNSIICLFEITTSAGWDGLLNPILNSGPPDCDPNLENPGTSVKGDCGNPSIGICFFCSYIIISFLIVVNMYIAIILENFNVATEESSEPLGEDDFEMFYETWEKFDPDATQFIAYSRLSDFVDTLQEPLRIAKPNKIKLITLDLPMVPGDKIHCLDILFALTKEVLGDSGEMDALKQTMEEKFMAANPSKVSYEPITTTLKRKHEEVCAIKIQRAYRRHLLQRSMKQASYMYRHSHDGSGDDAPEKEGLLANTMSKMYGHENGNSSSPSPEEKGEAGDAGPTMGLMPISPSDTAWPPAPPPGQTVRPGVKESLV

[44] = biological target: T2, Sodium channel protein type 8 subunit alpha; assay: Inhibition of NaV1.6 (unknown origin) at 10 Hz frequency by whole cell manual patch clamp technique; outline: as §2
[45] = species on record: Oryctolagus cuniculus; assay: Cardioprotective activity in New Zealand White rabbit heart assessed as reversal of ATX-II induced late sodium current prolongation in change in duration of monophasic action potential at 90 percent repolarization by electrocardiographic analysis relative to control; assay type: functional, tissue-based
[46] = biological target: T1, Sodium channel protein type 1 subunit alpha; assay: Inhibition of peak NaV1.1 (unknown origin) at 10 uM at 10 Hz frequency by manual patch clamp technique
Outline: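 Whole-cell manual patch clamp at room temperature, with series resistance compensated 90%.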

[47] = biological target: T3, Sodium channel protein type 3 subunit alpha; assay: Inhibition of NaV1.3 (unknown origin) at 25 Hz frequency by whole cell manual patch clamp technique; outline: as §2
[48] = Toxicity in rat assessed as adverse event at > 10 uM; conditions: in vivo; outline: as §3
[49] = Toxicity in New Zealand rabbit model of LAD coronary artery occlusion-induced ischemia-reperfusion injury assessed as effect on blood pressure at 0.25 to 0.5 uM; design: species or system Oryctolagus cuniculus; conditions: in vivo, dose 0.25-0.5 µM
[50] = Toxicity in New Zealand rabbit model of LAD coronary artery occlusion-induced ischemia-reperfusion injury assessed as effect on heart rate at 0.25 to 0.5 uM; design: species or system Oryctolagus cuniculus; conditions: in vivo, dose 0.25-0.5 µM
[51] = species on record: Oryctolagus cuniculus; assay: Cardioprotective activity in rabbit model of left circumflex artery ligation-induced ischemia assessed as inhibition of VT-VF at 2.5 uM; assay type: functional, organism-based
[52] = Metabolic stability in human microsomes assessed as half life; assay type: ADME, Microsome
[53] = biological target: T4, Sodium channel protein type 4 subunit alpha; assay: Inhibition of NaV1.4 (unknown origin) at 10 Hz frequency by whole cell manual patch clamp technique; outline: as §2
[54] = Permeability of compound across apical to basolateral side in human Caco-2 cells; assay type: ADME, cell-based; conditions: read-out: permeability

O=C1c2cc(-c3ccc(OC(F)(F)F)cc3)ccc2OCCN1Cc1ncccn1 [ELECLAZINE]
Activity [1]: 100% | bioavailability [2]: 100% | EC50 [3]: 1.7 µM | bioavailability [4]: 39% | CLint scaled [5]: 1 mL/min/kg | Activity [6]: 93% | CLint scaled [7]: 6 mL/min/kg | Activity [8]: Active | Emax [9]: 93% | half-life [10]: 5 h | half-life [11]: 13 h | IC50 [12]: 96 µM | clearance [13]: 0.7 mL/min/kg | bioavailability [14]: 91% | inhibition [15]: inactive | Vd [16]: 2.5 L/kg | IC50 [17]: 0.88 µM | IC50 [18]: 0.62 µM | clearance [19]: 2.33 mL/min/kg | EC50 [20]: 0.19 µM | Activity ([20]; time 60.0 min): Dose-dependent effect | half-life [21]: 27.9 h | Vd [22]: 1.5 L/kg | Activity [23]: 55% | inhibition at 3 µM [24]: 24% | CLint scaled [25]: < 0.25 mL/min/kg | IC50 [26]: 51 µM | IC50 [27]: 18.8 µM | IC50 [28]: 4 µM | half-life [29]: 5.9 h | inhibition in vivo at 0.5 µM [30]: 93% | IC50 [31]: 16 µM | half-life [32]: 3.33 h | Papp B→A [33]: 29 ×10⁻⁶ cm/s | Vd [34]: 1.6 L/kg | CLint scaled [35]: 2.67 mL/min/kg | solubility [36]: 24 µM (≈ 9.97 µg/mL) | Activity [37]: 62% | clearance [38]: 1.83 mL/min/kg | inhibition at 10 µM [39]: 53% | Activity [40]: Active | Activity [41]: Non-Toxic | Activity [42]: Toxic | IC50 [43]: 3.3 µM | IC50 [44]: 28 µM | IC50 [45]: 0.7 µM | inhibition (INH) [46]: Not Active | IC50 [47]: 3.5 µM | Activity [48]: Toxic | Activity [49]: Non-Toxic | Activity [50]: Non-Toxic | Activity [51]: Active | half-life [52]: 6.58 h | IC50 [53]: 13 µM | Papp A→B [54]: 34.6 ×10⁻⁶ cm/s
